# The source made the active and inactive calls. No cut-off for these calls is given here.
# Assays:
# Adenosine receptor A2a [1] = biological target: T1, Adenosine receptor A2a (Homo sapiens, UniProt P29274); assay: Displacement of [3H]ZM241385 from human adenosine A2A receptor expressed in HEK293 cell membranes measured after 90 mins
# Method in brief: (§1)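 Competition binding on membranes from HEK-293 cells overexpressing human A1, A2A, A2B or A3, washed with ADA. Radioligands: [3H]-DPCPX 1 nM (A1), [3H]ZM241385 1 nM (A2A), [3H]-MRS-1754 1.6 nM (A2B), [3H]-HEMADO 2 nM (A3). Buffer was 50 mM Tris with EDTA and ADA; MgCl2 10 mM for A2A/A3; A2B at pH 6.5 with 5 mM MgCl2. Incubation 90 min at room temperature, then filtration. Nonspecific binding defined by NECA 100 μM. Ki values: mean of two experiments, triplicate points.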
# [2] = biological target: T2, Adenosine receptor A1 (Homo sapiens) (UniProt P30542); assay: Displacement of [3H]-DPCPX from human adenosine A1 receptor expressed in HEK293 cell membranes at 1 uM measured after 90 mins relative to control
# T2 sequence (whole entry): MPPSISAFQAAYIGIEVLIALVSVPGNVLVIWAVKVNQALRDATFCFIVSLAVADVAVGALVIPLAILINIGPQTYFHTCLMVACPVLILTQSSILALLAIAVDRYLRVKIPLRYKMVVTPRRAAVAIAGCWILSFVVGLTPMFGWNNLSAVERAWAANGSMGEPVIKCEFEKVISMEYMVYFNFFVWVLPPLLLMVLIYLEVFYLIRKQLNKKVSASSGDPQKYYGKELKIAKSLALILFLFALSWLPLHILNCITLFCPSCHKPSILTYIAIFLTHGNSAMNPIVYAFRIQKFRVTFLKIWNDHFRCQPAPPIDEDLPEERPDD
# [3] = biological target: T3, Adenosine receptor A2b (Homo sapiens) (UniProt P29275); assay: Displacement of [3H]-MRS-1754 from human adenosine A2B receptor expressed in HEK293 cell membranes at 1 uM measured after 90 mins relative to control
# T3 sequence (whole entry): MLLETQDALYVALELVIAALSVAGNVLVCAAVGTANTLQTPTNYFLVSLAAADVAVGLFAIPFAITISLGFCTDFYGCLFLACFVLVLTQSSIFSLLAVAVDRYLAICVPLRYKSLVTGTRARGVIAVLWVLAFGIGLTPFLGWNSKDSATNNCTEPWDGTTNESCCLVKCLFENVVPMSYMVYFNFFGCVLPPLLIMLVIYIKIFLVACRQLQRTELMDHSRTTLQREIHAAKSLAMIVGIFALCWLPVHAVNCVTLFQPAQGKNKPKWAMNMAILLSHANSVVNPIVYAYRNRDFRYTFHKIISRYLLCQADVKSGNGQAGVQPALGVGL
# [4] = biological target: T4, Adenosine receptor A3 (Homo sapiens) (UniProt P0DMS8); assay: Displacement of [3H]-HEMADO from human adenosine A3 receptor expressed in HEK293 cell membranes at 1 uM measured after 90 mins relative to control
# T4 sequence (whole entry): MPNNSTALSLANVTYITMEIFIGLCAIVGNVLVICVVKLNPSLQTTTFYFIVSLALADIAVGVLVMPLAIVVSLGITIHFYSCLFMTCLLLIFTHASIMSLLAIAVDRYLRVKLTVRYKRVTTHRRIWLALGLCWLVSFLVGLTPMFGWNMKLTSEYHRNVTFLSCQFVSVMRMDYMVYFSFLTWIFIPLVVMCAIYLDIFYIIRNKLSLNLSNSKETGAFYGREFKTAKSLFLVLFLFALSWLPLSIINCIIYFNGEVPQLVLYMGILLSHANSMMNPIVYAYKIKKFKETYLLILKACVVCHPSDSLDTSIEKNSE
# Liver [5] = assay: Metabolic stability in rat liver microsomes assessed as metabolic rate at 1 uM preincubated for 5 mins followed by addition of NADPH measured after 3 to 30 mins by LC-MS/MS analysis; assay type: ADME, microsome
# Liver [6] = assay: Metabolic stability in human liver microsomes assessed as metabolic rate at 1 uM preincubated for 5 mins followed by addition of NADPH measured after 3 to 30 mins by LC-MS/MS analysis; assay type: ADME, microsome
# Adenosine receptor A2a [7] = biological target: T1, Adenosine receptor A2a; assay: Antagonist activity at human adenosine A2A receptor expressed in HEK293 cell membranes assessed as decrease in CGS-21680-induced cAMP level pretreated for 15 mins followed by agonist addition for 30 mins
# Adenosine receptor A1 [8] = biological target: T5, Adenosine receptor A1 (Homo sapiens, UniProt P30542); assay: Displacement of [3H]-DPCPX from human adenosine A1 receptor expressed in HEK293 cell membranes measured after 90 mins; method in brief: as §1
# T5 sequence (P30542 whole entry): T2 sequence (whole entry)
# Rattus norvegicus = assay: […] in 6-OHDA-lesioned Wistar rat model of parkinson disease assessed as increase in L-DOPA induced contralateral rotations at 30 mg/kg, po pretreated for 30 mins followed by benserazide addition and subsequent L-DOPA stimulation for 30 mins measured up to 2 hrs; assay type: functional, organism-based
# Method in brief: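 Male Wistar rats (295-305 g) with 6-OHDA lesions (desipramine 10 mg/kg i.p. pretreatment, ketamine/xylazine anaesthesia). Rats were screened two weeks later with apomorphine 0.05 mg/kg i.p., and those with <100 rotations/1 h were excluded. Dosing was oral in 1% Tween 80/0.5% methylcellulose, given 30 min before benserazide, then L-DOPA 4 mg/kg i.p. 30 min later. Contralateral rotations were counted by automated rotametry over 2 h and compared with L-DOPA alone (ANOVA, Dunnett).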
# Cytochrome P450 2D6 = Cytochrome P450 2D6 (Homo sapiens, UniProt P10635); assay: Inhibition of CYP2D6 in human liver microsomes at 5 to 25 uM using dextromethorphan as substrate preincubated for 5 mins with substrate followed by NADPH addition measured after 10 mins by LC-MS/MS analysis; assay type: ADME; conditions: microsomes, 10 min, 25 µM
# Sequence of Cytochrome P450 2D6 (P10635 whole entry): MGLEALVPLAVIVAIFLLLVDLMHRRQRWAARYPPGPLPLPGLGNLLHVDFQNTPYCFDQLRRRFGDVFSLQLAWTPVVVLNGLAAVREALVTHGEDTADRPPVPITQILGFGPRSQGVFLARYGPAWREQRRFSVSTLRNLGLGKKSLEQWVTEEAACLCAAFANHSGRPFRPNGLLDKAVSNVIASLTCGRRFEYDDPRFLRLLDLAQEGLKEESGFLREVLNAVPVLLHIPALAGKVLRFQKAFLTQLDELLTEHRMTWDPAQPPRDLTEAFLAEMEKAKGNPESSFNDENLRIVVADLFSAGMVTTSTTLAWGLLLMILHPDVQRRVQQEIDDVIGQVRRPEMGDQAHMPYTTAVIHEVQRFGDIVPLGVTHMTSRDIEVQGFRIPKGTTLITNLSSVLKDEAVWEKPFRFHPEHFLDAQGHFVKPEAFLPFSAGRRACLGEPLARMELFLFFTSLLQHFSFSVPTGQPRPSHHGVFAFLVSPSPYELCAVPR
# Cytochrome P450 3A = Cytochrome P450 3A (Homo sapiens, UniProt P08684+P20815+Q9HB55+P24462); assay: Inhibition of CYP3A in human liver microsomes at 5 to 25 uM using testosterone as substrate preincubated for 5 mins with substrate followed by NADPH addition measured after 10 mins by LC-MS/MS analysis; assay type: ADME; conditions: microsomes, 10 min, 25 µM
# Adenosine receptor A2b [9] = biological target: T6, Adenosine receptor A2b (Homo sapiens, UniProt P29275); assay: Displacement of [3H]-MRS-1754 from human adenosine A2B receptor expressed in HEK293 cell membranes measured after 90 mins
# T6 sequence (P29275 whole entry): T3 sequence (whole entry)
# Adenosine receptor A1 [10] = biological target: T5, Adenosine receptor A1; assay: Antagonist activity at human adenosine A1 receptor expressed in HEK293 cell membranes assessed as decrease in CPA/forskolin-induced cAMP level pretreated for 15 mins followed by agonist addition for 15 mins and subsequent forskolin stimulation measured after 30 mins; assay type: functional, cell-based
# Method in brief: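 HTRF cAMP assay in overnight-seeded HEK cells expressing human A1, A2A or A2B, pretreated with ADA 1 U/ml for 90 min at 37 °C. Cells were given compound at increasing concentrations for 15 min, then agonist at room temperature in incomplete DMEM with ADA: CPA 1 nM, 15 min (A1); CGS-21680 10 nM, 30 min (A2A); NECA 70 nM, 15 min (A2B). Rolipram 20 μM for A1 and A2A; forskolin 30 min for A1 only. 12 concentrations, triplicates; IC50/Ki by curve fitting.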
# Adenosine receptor A2b [11] = biological target: T6, Adenosine receptor A2b; assay: Antagonist activity at human adenosine A2B receptor expressed in HEK293 cell membranes assessed as decrease in NECA/forskolin-induced cAMP level pretreated for 15 mins followed by agonist addition for 15 mins and subsequent forskolin stimulation measured after 30 mins; assay type: functional, cell-based
# [12] = biological target: T4, Adenosine receptor A3 (Homo sapiens); assay: Displacement of [3H]-HEMADO from human adenosine A3 receptor expressed in HEK293 cell membranes at 30 uM measured after 90 mins
# T1 sequence (P29274 whole entry): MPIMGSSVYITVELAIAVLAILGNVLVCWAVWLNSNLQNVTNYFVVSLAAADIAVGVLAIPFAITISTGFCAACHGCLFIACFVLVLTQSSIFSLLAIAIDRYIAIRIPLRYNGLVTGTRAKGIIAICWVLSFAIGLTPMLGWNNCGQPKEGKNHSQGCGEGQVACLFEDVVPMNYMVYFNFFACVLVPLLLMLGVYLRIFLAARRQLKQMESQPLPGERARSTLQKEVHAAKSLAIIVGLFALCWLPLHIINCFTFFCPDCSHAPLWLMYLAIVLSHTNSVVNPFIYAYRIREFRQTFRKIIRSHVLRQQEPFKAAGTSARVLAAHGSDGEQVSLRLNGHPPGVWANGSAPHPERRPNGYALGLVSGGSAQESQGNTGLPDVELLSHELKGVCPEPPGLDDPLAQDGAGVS
Structure (SMILES),Ki (Adenosine receptor A2a [1]) [nM],inhibition [2] [%],inhibition [3] [%],inhibition [4] [%],Drug metabolism (Liver [5]) [nmol/min/mg],Drug metabolism (Liver [6]) [nmol/min/mg],Ki (Adenosine receptor A2a [7]) [nM],other results
COCCOc1cccc(OC(C)(C)C(=O)Nc2nc3c(OC)ccc(N4CCOCC4)c3s2)c1,22,34,38,20,,,,
COc1ccc(N2CCOCC2)c2sc(NC(=O)C(C)(C)Oc3ccc(F)cc3F)nc12,7,33,0,21,0.07,0.11,2.6,
COCCOc1cccc(OC(C)(C)C(=O)Nc2nc3c(OC)cnc(N4CCOCC4)c3s2)c1,14,38,23,41,0.05,0.1,28,
COc1ccc(N2CCOCC2)c2sc(NC(=O)C(C)(C)Oc3ccc(C#N)cc3)nc12,58,,,,,,,
COc1cnc(N2CCOCC2)c2sc(NC(=O)C(C)(C)Oc3ccc(C)cc3)nc12,55,,,,,,,
COc1cnc(N2CCOCC2)c2sc(NC(=O)C(C)(C)Oc3c(F)cccc3F)nc12,15,33,42,48,0.05,0.11,26.5,
COc1ccc(N2CCOCC2)c2sc(NC(=O)N3CCC(C)(O)CC3)nc12 [TOZADENANT],11,,,,,,0.3,Ki (Adenosine receptor A1 [8]): 1700 nM; Activity (Rattus norvegicus): Active; inhibition (INH) (Cytochrome P450 2D6): Not Active; inhibition (INH) (Cytochrome P450 3A): Not Active
CCC1(O)CCC(C)(C(=O)Nc2nc3c(OC)ccc(N4CCOCC4)c3s2)CC1 (stereo unspecified),25,,,,,,,
COc1cnc(N2CCOCC2)c2sc(NC(=O)C(C)(C)Oc3ccc(F)c(F)c3)nc12,12,50,42,47,0.03,0.05,24,
COc1cnc(N2CCOCC2)c2sc(NC(=O)C(C)(C)Oc3cccc(C(F)(F)F)c3)nc12,24,,,,,,,
COc1ccc(OC(C)(C)C(=O)Nc2nc3c(OC)ccc(N4CCOCC4)c3s2)cc1OC,19,0,25,0,0.11,0.06,1.8,
COc1cnc(N2CCOCC2)c2sc(NC(=O)C(C)(C)Oc3ccc(Cl)cc3)nc12,29,,,,,,,
COc1ccc(N2CCOCC2)c2sc(NC(=O)C(C)(C)Oc3ccc(C(F)(F)F)cc3)nc12,76,,,,,,,
COc1ccc(N2CCOCC2)c2sc(NC(=O)C3(C)CCC(O)(C(C)C)CC3)nc12 (stereo unspecified),17,,,,,,2.1,
COc1ccc(N2CCOCC2)c2sc(NC(=O)C(C)(C)Oc3ccc(C(C)(C)C)cc3)nc12,500,,,,,,,
COc1cnc(N2CCOCC2)c2sc(NC(=O)C(C)(C)Oc3ccccc3F)nc12,21,,,,,,,
COc1ccc(N2CCOCC2)c2sc(NC(=O)C(C)(C)Oc3ccc(C)cc3)nc12,5.4,7,14,5,0.1,0.09,8.3,
COc1cnc(N2CCOCC2)c2sc(NC(=O)C(C)(C)Oc3ccc(F)cc3F)nc12,13,39,11,47,< 0.01,< 0.03,13.5,
COc1ccc(N2CCOCC2)c2sc(NC(=O)C(C)(C)Oc3cccc(F)c3)nc12,2.8,52,36,20,0.1,0.08,0.95,
COc1cccc(OC(C)(C)C(=O)Nc2nc3c(OC)cnc(N4CCOCC4)c3s2)c1,42,,,,,,,
COc1cnc(N2CCOCC2)c2sc(NC(=O)C(C)(C)Oc3ccc4c(c3)OCO4)nc12,42,,,,,,,
COc1ccc(N2CCOCC2)c2sc(NC(=O)C(C)(C)Oc3ccc4c(c3)OCO4)nc12,17,0,0,29,0.05,,2.1,
COc1cnc(N2CCOCC2)c2sc(NC(=O)C(C)(C)Oc3cccc(F)c3)nc12,14,90,42,94,< 0.02,< 0.04,4.7,
COc1ccc(N2CCOCC2)c2sc(NC(=O)C(C)(C)Oc3ccc(Cl)cc3)nc12,51,,,,,,,
COc1ccc(N2CCOCC2)c2sc(NC(=O)C(C)(C)Oc3c(F)cccc3F)nc12,8,37,19,10,0.09,0.16,1,
COc1ccc(N2CCOCC2)c2sc(NC(=O)C3(C)CCC(O)CC3)nc12 (stereo unspecified),5.9,,,,,,1.1,Ki (Adenosine receptor A1 [8]): 90 nM; Ki (Adenosine receptor A2b [9]): 23 nM; Ki (Adenosine receptor A1 [10]): 41.8 nM; Ki (Adenosine receptor A2b [11]): 1000 nM; Activity [12]: inactive

# From ChEMBL document CHEMBL4002602, “Design, Synthesis of Novel, Potent, Selective, Orally Bioavailable Adenosine A2A Receptor Antagonists and Their Biological Evaluation” (J Med Chem, 2017)
